Assay results gathered from unrelated publications.
Lines come from different studies, so protocols differ.
Target: TRAF2 and NCK-interacting protein kinase (TNIK, Homo sapiens, UniProt Q9UKE5)

| Compound | observed | action | method | concentration | quantity | value |
| --- | --- | --- | --- | --- | --- | --- |
| CN1CCN(c2cnc3c(C4CCN(C(=O)c5ccc(OC(F)(F)F)cc5N)CC4)ncnc3c2)CC1 | cell-free assay | – | competition with immobilised ligand | 1 µM | remaining binding | 100% |
| Cn1c2c(c3ccc(Cl)c(Cl)c31)C(C#N)C1(CCCCC1)NC2=O (racemic) | thermal stability | – | DSF | 10 µM | ΔTm | 0 °C |
| Cn1cnc(Br)c1C1=CN(c2ncnc3[nH]cnc23)CCS1 | enzyme activity | inhibitor | radiometric | 50 nM | inhibition | 21.5% |
| O=C(Nc1cnn(-c2csc(C(=O)NC3COC3)c2)c1)Nc1ccccc1Cl | enzyme activity | inhibitor | – | 5 µM | remaining activity | 53.2% |
| CN1CCC2(CC1)NC(=O)c1c(c3ccc(Cl)c(Cl)c3n1C)C2C#N (racemic) | thermal stability | – | DSF | 10 µM | ΔTm | 0 °C |
| CCC(=O)N[C@H]1CC[C@@H](C(=O)N(C)c2ccc(-c3nc4ccccc4o3)cc2)C1 | cell-free assay | – | competition with immobilised ligand | 1 µM | remaining binding | 100% |
| CCCCNc1ncc2c(-c3ccc(F)cc3)nn(C[C@H]3CC[C@H](N)CC3)c2n1 | target engagement in cells | inhibitor | chemoproteomics | 20 mM | inhibition | 62.6% |
| CNC(=O)c1cc2c(Oc3ccc(NC(=O)C4(C(=O)Nc5ccc(F)cc5)CC4)cc3)ccnc2cc1OC | enzyme activity | inhibitor | radiometric | 1 µM | inhibition | 73% |
| O=C(Nc1cnn(-c2csc(C(=O)NC3COC3)c2)c1)Nc1c(F)cccc1Cl | enzyme activity | inhibitor | – | 5 µM | remaining activity | 84.3% |
| CO[C@@H](C)c1c(Nc2ccc([C@@H](N(C)C(=O)C3CCS(=O)(=O)CC3)C(F)(F)F)cc2)cnc2cc(Cl)nn12 | cell-free assay | – | competition with immobilised ligand | 1 µM | remaining binding | 100% |
| C=CC(=O)Nc1cc(Nc2nccc(Nc3cc(Cl)c(F)cc3C(C)(C)O)n2)c(OC)cc1N1CC[C@@H](N(C)C)C1 | enzyme activity | inhibitor | – | 1 µM | inhibition | 47% |
| Cn1c2c(c3ccc(Cl)c(Cl)c31)C(C#N)C1(CCN(C(=O)OC(C)(C)C)CC1)NC2=O (racemic) | thermal stability | – | DSF | 10 µM | ΔTm | -0.1 °C |
| O=C(CSc1nc2nccnc2c(=O)n1CCc1ccccc1)Nc1nccs1 | enzyme activity | inhibitor | – | 10 µM | inhibition | -4% |
| CC(C)(O)[C@H]1CC[C@H](Nc2ccc3ncc(-c4cccc(C(F)(F)F)c4)n3n2)CC1 | enzyme activity | inhibitor | – | 1 µM | remaining activity | 96.9% |
| CS(=O)(=O)c1cc(C2(NC(=O)c3cncc4c3cnn4-c3ccc(F)cc3)CC2)ccn1 | cell-free assay | – | competition with immobilised ligand | 1 µM | remaining binding | 95% |
| CC1(C)NC(=O)c2[nH]c3c(Cl)c(Cl)ccc3c2C1C#N (stereo not drawn) | thermal stability | – | DSF | 10 µM | ΔTm | 0 °C |
| Cn1cc(Cl)c2c(Oc3c(F)cc(Nc4cc(Cl)nc(N)n4)cc3F)ccnc21 | cell-free assay | – | competition with immobilised ligand | 0.1 µM | remaining binding | 96% |
| N#CC1c2c([nH]c3c(Cl)c(Cl)ccc23)C(=O)NC12CCCCC2 (racemic) | thermal stability | – | DSF | 10 µM | ΔTm | 0 °C |
| c1ccc(CNc2nc(N3CCOc4ccccc43)nc3c2CCCC3)cc1 | target engagement in cells | inhibitor | chemoproteomics | 20 mM | inhibition | -8% |
| Cn1c2c(Cl)c(Cl)ccc2c2cc(N)[nH]c(=O)c21 | thermal stability | – | DSF | 10 µM | ΔTm | 0.1 °C |
| C[C@@H]1CN(c2cc(-c3nn(C)c4ccc(OC5(C)CC5)cc34)ncn2)C[C@H](C)O1 | cell-free assay | – | competition with immobilised ligand | 1 µM | remaining binding | 80% |
